Laboratory results reported in PMC3172161 (ACS chemical neuroscience, 2011).
Where two headings read alike, the source gives them in different places.

Columns and labels:
rat mGlu5 [1] = target: T1, rat mGlu5 (Rattus norvegicus, UniProt P31424); test: Calcium mobilization assay; format: cell-based; details: for % Glu Max: amplitude of response in the presence of 30 μM test compound as a percentage of maximal response (100 μM glutamate)
Summary of the method: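 HEK293A cells stably expressing rat mGlu5 were plated at 20K/well and grown overnight at 37 °C in 6% CO2. They were loaded with 2 μM Fluo-4 AM at 37 °C in HBSS with 20 mM HEPES and 2.5 mM probenecid. Compound (10-point 1:3 series, 30 μM–1 nM final) was added 140 s before EC20 glutamate, then EC80 glutamate 74 s later. Ca2+ fluorescence read at 1 Hz; IC50 from four-parameter logistic fit.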

[2] = Stability in liver microsomes; format: in vitro ADME; details: human liver microsomes; 1 μM, 15 min, 37 °C, NADPH
Summary of the method: (§1)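 Test compound at 1 μM was incubated 15 min at 37 °C with shaking, with human or mouse liver microsomes, phosphate buffer and NADPH. Samples were analysed by UPLC-ESI-MS/MS on a C18 column with a formic acid/acetonitrile gradient. % parent remaining was calculated against similarly prepared un-incubated controls.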

C57Bl/6J mice [3] = test: Operant sensation seeking; format: in vivo, mouse; details: 10 min prior to sessions
Summary of the method: (§2)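 Male C57Bl/6J mice (3–5 weeks) responded for varied visual and auditory stimuli: 10–14 daily 1 h FR-1 sessions, then 2 h progressive-ratio sessions. Test compound (0, 3, 10, 30 mg/kg in 10% Tween-80) or reference NAM (0, 1.5, 5, 15 mg/kg in saline; 12 FR sessions) given ip, 20 ml/kg, 10 min pre-session. Latin square, doses 48 h apart. Reinforcers earned analysed by repeated-measures ANOVA/Dunnett.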

C57Bl/6J mice [4] = test: Food reinforcer self-administration, progressive ratio responding; format: in vivo, mouse; details: 3, 10, 30 mg/kg i.p., 10 min prior to sessions
Summary of the method: as §2, with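 “~40 μl of 10% vanilla Ensure:” for “varied visual and auditory stimuli:”, “saline)” for “saline; 12 FR sessions)”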

[5] = Plasma protein binding assay; format: in vitro ADME; details: human
male CD-1 mice = test: Marble burying model of anxiety; format: in vivo, mouse; details: 15 minute pretreatment
Summary of the method: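 Male CD-1 mice (30–35 g) were habituated 30 min to the test room. After 15 min pretreatment each was placed alone in a cage with 12 evenly spaced marbles on 2.5 cm bedding. Burying recorded over 30 min; counterbalanced design; Dunnett's test versus vehicle.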

mGlu7 = mGlu7 (Homo sapiens, UniProt Q14831); test: Cell based functional selectivity assay
mGlu7, sequence (Q14831 35-915): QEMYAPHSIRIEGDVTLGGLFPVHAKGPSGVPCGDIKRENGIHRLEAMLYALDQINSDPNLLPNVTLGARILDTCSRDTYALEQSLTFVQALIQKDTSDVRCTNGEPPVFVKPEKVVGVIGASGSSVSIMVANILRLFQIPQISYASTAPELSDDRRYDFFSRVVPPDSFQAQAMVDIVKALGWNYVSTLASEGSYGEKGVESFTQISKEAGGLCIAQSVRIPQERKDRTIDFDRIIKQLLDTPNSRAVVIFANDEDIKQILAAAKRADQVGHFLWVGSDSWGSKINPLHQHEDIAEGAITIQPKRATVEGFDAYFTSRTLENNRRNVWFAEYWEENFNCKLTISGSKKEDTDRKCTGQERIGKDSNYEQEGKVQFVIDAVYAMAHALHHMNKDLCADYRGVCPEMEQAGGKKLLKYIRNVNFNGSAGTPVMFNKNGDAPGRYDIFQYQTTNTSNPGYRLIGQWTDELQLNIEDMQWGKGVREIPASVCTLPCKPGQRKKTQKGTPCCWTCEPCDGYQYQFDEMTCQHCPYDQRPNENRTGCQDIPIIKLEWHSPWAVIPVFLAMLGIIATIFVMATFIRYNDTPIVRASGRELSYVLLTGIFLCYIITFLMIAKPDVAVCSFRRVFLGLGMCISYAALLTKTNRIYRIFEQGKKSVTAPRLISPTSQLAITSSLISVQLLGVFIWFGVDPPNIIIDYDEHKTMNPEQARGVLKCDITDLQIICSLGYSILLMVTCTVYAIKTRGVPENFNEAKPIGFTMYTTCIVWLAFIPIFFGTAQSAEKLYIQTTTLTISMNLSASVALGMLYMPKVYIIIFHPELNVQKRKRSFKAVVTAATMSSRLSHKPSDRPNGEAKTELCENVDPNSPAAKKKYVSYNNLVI

mGlu3 = mGlu3 (Homo sapiens, UniProt Q14832); test: Cell based functional selectivity assay
[6] = Plasma protein binding assay; format: in vitro ADME; details: mouse
[7] = Mouse pharmacokinetic study, intraperitoneal dosing; format: in vivo
Summary of the method: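 Male CD-1 mice (~30 g) received 10 mg/kg ip as a 0.5 mg/ml microsuspension in 10% Tween 80/water (20 ml/kg). Plasma (cardiac puncture, EDTA) and PBS-washed brains were collected at 15, 30, 60, 180 and 360 min, n=3 per time. Brains homogenized 1:5 (w/w) in PBS; samples precipitated with acetonitrile plus internal standard and run on HPLC/MS/MS. Dilution-corrected; noncompartmental analysis.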

mGlu1 = mGlu1 (Homo sapiens, UniProt Q13255); test: Cell based functional selectivity assay
mGlu1, sequence (Q13255 19-1194): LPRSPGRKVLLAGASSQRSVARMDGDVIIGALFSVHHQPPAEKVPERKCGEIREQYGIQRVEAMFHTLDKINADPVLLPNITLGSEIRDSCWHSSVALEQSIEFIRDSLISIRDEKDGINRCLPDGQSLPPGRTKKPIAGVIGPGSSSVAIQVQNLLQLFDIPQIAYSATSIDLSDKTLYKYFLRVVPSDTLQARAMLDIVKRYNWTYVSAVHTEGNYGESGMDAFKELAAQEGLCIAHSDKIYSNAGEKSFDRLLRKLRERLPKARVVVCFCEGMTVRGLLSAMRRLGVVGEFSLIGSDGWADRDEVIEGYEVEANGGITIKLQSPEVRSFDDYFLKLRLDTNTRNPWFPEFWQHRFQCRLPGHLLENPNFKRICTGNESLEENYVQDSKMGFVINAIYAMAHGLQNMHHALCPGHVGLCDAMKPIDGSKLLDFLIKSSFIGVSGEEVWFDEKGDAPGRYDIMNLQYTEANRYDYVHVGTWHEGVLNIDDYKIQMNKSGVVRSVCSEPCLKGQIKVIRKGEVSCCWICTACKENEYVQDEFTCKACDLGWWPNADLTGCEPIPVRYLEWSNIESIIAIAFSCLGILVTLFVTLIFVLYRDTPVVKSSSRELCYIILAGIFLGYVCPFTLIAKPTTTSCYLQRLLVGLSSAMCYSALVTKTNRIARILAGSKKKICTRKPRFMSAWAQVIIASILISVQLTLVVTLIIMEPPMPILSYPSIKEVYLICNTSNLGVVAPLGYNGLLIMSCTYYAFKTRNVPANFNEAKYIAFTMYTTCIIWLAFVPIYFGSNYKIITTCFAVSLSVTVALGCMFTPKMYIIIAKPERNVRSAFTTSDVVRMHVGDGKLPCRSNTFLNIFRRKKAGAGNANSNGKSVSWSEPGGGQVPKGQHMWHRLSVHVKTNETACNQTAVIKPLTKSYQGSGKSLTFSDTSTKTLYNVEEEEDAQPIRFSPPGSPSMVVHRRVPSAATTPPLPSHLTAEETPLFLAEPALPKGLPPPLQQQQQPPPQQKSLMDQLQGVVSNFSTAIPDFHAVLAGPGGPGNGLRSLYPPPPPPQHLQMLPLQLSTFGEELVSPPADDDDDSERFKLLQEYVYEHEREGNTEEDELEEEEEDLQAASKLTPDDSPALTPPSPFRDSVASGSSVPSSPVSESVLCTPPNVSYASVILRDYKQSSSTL

mGlu4 = mGlu4 (Homo sapiens, UniProt Q14833); test: Cell based functional selectivity assay
mGlu4, sequence (Q14833 33-912): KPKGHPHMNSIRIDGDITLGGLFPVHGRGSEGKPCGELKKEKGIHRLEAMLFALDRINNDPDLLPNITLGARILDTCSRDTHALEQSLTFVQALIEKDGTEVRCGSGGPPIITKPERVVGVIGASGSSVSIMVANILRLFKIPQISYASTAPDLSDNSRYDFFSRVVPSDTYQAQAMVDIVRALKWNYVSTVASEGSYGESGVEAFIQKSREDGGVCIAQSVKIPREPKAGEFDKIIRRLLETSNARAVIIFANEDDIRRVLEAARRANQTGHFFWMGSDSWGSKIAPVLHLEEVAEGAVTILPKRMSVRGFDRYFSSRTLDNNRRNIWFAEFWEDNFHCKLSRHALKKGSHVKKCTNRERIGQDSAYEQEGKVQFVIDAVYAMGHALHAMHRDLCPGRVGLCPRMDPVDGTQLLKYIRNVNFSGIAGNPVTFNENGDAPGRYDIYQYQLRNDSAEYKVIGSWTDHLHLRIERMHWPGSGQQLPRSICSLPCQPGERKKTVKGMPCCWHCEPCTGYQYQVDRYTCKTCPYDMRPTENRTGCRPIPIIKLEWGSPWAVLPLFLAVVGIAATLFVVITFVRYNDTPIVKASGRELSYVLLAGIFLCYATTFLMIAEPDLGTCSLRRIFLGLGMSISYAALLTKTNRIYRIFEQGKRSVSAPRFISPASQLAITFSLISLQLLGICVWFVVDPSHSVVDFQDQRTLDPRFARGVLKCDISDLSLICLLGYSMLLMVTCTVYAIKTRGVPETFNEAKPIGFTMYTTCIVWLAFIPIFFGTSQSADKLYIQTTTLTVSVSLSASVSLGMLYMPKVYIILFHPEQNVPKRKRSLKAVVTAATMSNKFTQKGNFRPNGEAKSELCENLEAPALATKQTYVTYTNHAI

[8] = Stability in liver microsomes; format: in vitro ADME; details: mouse liver microsomes; 1 μM, 15 min, 37 °C, NADPH
Summary of the method: as §1

[9] = target: mGlu5 in rat cortical astrocytes (Rattus norvegicus, UniProt P31424); test: Rat cortical astrocytes assay; format: cell-based; details: fixed concentration 10 μM, increasing concentrations of glutamate
mGlu5 in rat cortical astrocytes, sequence (P31424 21-1203): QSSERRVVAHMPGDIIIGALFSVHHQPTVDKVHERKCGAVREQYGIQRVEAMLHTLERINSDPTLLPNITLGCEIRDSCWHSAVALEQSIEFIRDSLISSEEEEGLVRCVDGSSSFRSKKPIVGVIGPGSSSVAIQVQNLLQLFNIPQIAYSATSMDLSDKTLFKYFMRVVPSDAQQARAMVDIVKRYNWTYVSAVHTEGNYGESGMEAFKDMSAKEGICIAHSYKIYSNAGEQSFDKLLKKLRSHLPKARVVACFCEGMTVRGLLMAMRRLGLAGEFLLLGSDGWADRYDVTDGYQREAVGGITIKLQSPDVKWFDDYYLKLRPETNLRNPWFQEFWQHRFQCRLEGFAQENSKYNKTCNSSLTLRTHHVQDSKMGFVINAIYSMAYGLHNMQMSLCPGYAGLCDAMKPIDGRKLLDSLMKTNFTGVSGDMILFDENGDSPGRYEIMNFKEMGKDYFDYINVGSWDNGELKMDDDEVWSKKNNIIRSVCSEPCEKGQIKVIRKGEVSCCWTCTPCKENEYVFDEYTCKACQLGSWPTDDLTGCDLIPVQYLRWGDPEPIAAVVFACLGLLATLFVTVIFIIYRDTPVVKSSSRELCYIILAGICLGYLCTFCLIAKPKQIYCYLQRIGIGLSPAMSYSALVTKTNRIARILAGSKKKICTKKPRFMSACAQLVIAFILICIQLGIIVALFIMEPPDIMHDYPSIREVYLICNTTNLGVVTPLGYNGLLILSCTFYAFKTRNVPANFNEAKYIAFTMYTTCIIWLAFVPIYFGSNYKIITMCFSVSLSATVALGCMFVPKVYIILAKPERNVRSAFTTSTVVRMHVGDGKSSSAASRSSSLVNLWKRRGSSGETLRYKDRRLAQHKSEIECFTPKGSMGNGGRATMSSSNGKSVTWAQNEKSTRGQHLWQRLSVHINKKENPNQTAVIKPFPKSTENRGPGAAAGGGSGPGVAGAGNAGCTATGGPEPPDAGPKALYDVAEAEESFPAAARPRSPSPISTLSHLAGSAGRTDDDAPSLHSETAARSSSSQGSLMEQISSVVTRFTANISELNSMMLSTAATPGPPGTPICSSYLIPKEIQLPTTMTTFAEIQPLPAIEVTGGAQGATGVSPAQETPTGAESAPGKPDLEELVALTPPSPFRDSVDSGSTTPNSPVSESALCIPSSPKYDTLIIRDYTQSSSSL

rat mGlu5 [10] = target: T1, rat mGlu5; test: Radioligand binding assay, [3H]methoxyPEPy competition
Summary of the method: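 Competition binding used membranes from rat mGlu5 HEK293A cells (40 μg/well) in 50 mM Tris/0.9% NaCl, pH 7.4, with [3H]methoxyPEPy (2 nM final) and test compound. Incubation was 1 h at room temperature with shaking, then GF/B filtration, 3–4 buffer washes and scintillation counting. Non-specific binding defined with 5 μM MPEP; curves fitted by four-parameter logistic equation.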

mGlu8 = mGlu8 (Homo sapiens, UniProt O00222); test: Cell based functional selectivity assay
mGlu8, sequence (O00222 34-908): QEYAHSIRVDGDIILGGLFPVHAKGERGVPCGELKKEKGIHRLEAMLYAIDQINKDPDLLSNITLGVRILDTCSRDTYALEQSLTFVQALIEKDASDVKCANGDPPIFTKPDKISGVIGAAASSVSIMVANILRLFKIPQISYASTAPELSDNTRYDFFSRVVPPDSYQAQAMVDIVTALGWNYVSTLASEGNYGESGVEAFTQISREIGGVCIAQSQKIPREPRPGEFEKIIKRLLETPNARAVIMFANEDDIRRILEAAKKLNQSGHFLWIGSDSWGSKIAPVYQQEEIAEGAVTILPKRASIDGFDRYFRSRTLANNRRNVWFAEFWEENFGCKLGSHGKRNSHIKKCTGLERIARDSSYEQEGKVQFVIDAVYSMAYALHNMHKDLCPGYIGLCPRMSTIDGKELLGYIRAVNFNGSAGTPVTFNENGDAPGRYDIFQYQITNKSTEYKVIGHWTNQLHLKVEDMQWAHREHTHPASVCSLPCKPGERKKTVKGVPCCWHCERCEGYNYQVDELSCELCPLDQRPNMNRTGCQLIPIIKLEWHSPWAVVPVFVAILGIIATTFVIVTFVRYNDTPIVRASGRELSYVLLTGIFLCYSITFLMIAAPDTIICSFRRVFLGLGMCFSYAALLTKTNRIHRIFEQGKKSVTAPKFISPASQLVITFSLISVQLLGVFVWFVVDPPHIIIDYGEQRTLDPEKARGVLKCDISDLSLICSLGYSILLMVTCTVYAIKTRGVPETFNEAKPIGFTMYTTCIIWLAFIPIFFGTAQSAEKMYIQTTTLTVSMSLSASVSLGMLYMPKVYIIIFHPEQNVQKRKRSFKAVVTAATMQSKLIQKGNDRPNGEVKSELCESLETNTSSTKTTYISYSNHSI

mGlu2 = mGlu2 (Homo sapiens, UniProt Q14416); test: Cell based functional selectivity assay
[11] = Brain homogenate binding assay; format: in vitro ADME; details: mouse
Summary of the method: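 Fresh mouse brains (6–8) were homogenized 1:3 (w/w) in PBS on ice, spiked at 1000 ng/g and run in triplicate. Rapid equilibrium dialysis was against PBS for 4 h at 37 °C, 130 rpm. Matrix-balanced aliquots were extracted with acetonitrile/internal standard and analysed by LC/MS/MS. fu = buffer/homogenate peak-area ratio, corrected for homogenate dilution.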

[12] = male, CD-1, mouse, brain, ip, 10 mg/kg
[13] = mouse, 10 mg/kg intraperitoneal

T1 sequence (P31424 21-1203): as the sequence (P31424 21-1203) above

SMILES: Cc1ccc2ccc(-c3cc(F)cc(C#N)c3)cc2n1 [Compound 3, reference compound]
- % Glu Max (rat mGlu5 [1]; average of n ≥ 3): 1.2 ± 0.3%
- IC50 (rat mGlu5 [1]; read-out: mGlu5 IC50, calcium mobilization, EC80 glutamate, HEK293A cells expressing rat mGlu5, average of n ≥ 3): 0.0095 ± 0.0016 µM

SMILES: Cc1nc2cc(-c3cc(F)cc(C#N)c3)ccc2s1 [Compound 18, 3-fluoro-5-(2-methylbenzo[d]thiazol-5-yl)benzonitrile]
- % Parent Remaining [2]: 20%
- progressive ratio responding for OSS stimuli (C57Bl/6J mice [3]; 3, 10, 30 mg/kg i.p.): dose dependently reduce
- progressive ratio responding for food reinforcer (C57Bl/6J mice [4]): no significant effects
- fraction unbound at 4 h, 1000 ng/g [5]: 0.006
- inhibition of marble burying (male CD-1 mice; 30 mg/kg ip): Significant inhibition
- selectivity, activity against mGlu7 (mGlu7): inactive
- selectivity, activity against mGlu3 (mGlu3): inactive
- fraction unbound at 4 h, 1000 ng/g [6]: 0.005
- Tmax [7, 12]: 15 min
- concentration at 30 min [7, 12]: 3.75 µM
- AUC(0-t) ([7]; male, CD-1, mouse, plasma, ip, 10 mg/kg): 801 ng·h/mL
- AUC0-6h in brain [7, 13]: 1530 ng·h/g
- brain exposure until the one hour time point [7, 13]: above 500 ng/g
- exposure in brain relative to plasma ([7]; mouse, 10 mg/kg intraperitoneal, AUC0-6h): nearly two fold higher
- brain exposure expected at 30 mg/kg ([7]; mouse, assuming a dose linear increase in exposure from the 10 mg/kg study): > 10 µM
- selectivity, activity against mGlu1 (mGlu1): inactive
- selectivity, activity against mGlu4 (mGlu4): inactive
- % Parent Remaining [8]: 18%
- blockade of the glutamate response [9]: near complete blockade
- block of radioligand binding (rat mGlu5 [10]; [3H]3-methoxy-5-(pyridin-2-ylethynyl)pyridine, at the highest concentration): almost completely block the binding of the radioligand
- Ki for binding relative to potency in the functional assay (rat mGlu5 [10]; [3H]methoxyPEPy competition versus calcium mobilization IC50): approximately eight fold less
- selectivity, activity against mGlu8 (mGlu8): inactive
- selectivity, activity against mGlu2 (mGlu2): inactive
- fraction unbound at 4 h, 1000 ng/g [11]: 0.001
- IC50 (rat mGlu5 [1]): 0.061 ± 0.007 µM
- % Glu Max (rat mGlu5 [1]; average of n ≥ 3): 0.63 ± 0.12%

SMILES: Cc1nc(C#Cc2cccnc2)cs1 [MTEP, 3-[(2-methyl-1,3-thiazol-4-yl)ethynyl]pyridine, reference compound]
- progressive ratio responding for OSS stimuli (C57Bl/6J mice [3]; 1.5, 5, 15 mg/kg i.p.): dose-dependently reduced
- inhibition of marble burying (male CD-1 mice; 15 mg/kg ip, positive control): significant effect
